Test system: Entamoeba histolytica
Experiment: Antiamoebic activity against Entamoeba histolytica HM-1:IMSS after 72 hrs by microdilution assay
Format: functional, organism-based
In short: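 E. histolytica trophozoites grown in TYIS-33 medium; compounds dissolved in DMSO and diluted in medium to a 1 mg/mL stock, then two-fold serial dilutions in wells. Inoculum 1.7 × 10⁴ organisms/well, gassed with nitrogen, 37 °C for 72 h. Cells methanol-fixed and eosin-stained, dye released with 0.1 N NaOH, OD 490 nm read. Percent inhibition versus log dose, IC50 from linear regression.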

SMILES | IC50
CN(Cc1ccccc1)C(=S)N1CCC(c2cccc(Cl)c2)=N1 | 2.91 µM
S=C(N1CCCC1)N1CCC(c2cccc(Cl)c2)=N1 | 2.31 µM
CN(Cc1ccccc1)C(=S)N1CCC(c2cccc(Br)c2)=N1 | 4.44 µM
S=C(N1CCCCCC1)N1CCC(c2ccccc2)=N1 | 4.39 µM
S=C(N1CCCCCC1)N1CCC(c2cccc(Br)c2)=N1 | 1.09 µM
S=C(N1CCCCCC1)N1CCC(c2cccc(Cl)c2)=N1 | 0.89 µM
CN(C(=S)N1CCC(c2cccc(Br)c2)=N1)C1CCCCC1 | 5.25 µM
CN(C(=S)N1CCC(c2cccc(Cl)c2)=N1)C1CCCCC1 | 3.71 µM
S=C(N1CCC(c2ccccc2)=N1)N1CCCc2ccccc21 | 6.19 µM
S=C(N1CCC(c2cccc(Cl)c2)=N1)N1CCCc2ccccc21 | 1.77 µM
Cc1ccccc1NC(=S)N1CCC(c2ccccc2)=N1 | 4.78 µM
Cc1ccccc1NC(=S)N1CCC(c2cccc(Br)c2)=N1 | 3.82 µM
S=C(N1CCCC1)N1CCC(c2ccccc2)=N1 | 3.73 µM
Cc1ccccc1NC(=S)N1CCC(c2cccc(Cl)c2)=N1 | 1.68 µM
Cc1cccc(NC(=S)N2CCC(c3ccccc3)=N2)c1 | 5.01 µM
Cc1cccc(NC(=S)N2CCC(c3cccc(Br)c3)=N2)c1 | 3.35 µM
Cc1cccc(NC(=S)N2CCC(c3cccc(Cl)c3)=N2)c1 | 2.81 µM
Cc1ccc(NC(=S)N2CCC(c3cccc(Br)c3)=N2)cc1 | 5.33 µM
Cc1ccc(NC(=S)N2CCC(c3cccc(Cl)c3)=N2)cc1 | 2.4 µM
Fc1ccc(NC(=S)N2CCC(c3ccccc3)=N2)c(F)c1 | 1.76 µM
Fc1ccc(NC(=S)N2CCC(c3cccc(Cl)c3)=N2)c(F)c1 | 0.51 µM
S=C(NC1C2CC3CC(C2)CC1C3)N1CCC(c2ccccc2)=N1 (stereo not given) | 1.79 µM
S=C(NC1C2CC3CC(C2)CC1C3)N1CCC(c2cccc(Br)c2)=N1 (stereo not given) | 0.58 µM
CN(C(=S)N1CCC(c2ccccc2)=N1)C1CCCCC1 | 5.94 µM
CN(Cc1ccccc1)C(=S)N1CCC(c2ccccc2)=N1 | 7.31 µM
S=C(N1CCCC1)N1CCC(c2cccc(Br)c2)=N1 | 2.82 µM
S=C(NC1C2CC3CC(C2)CC1C3)N1CCC(c2cccc(Cl)c2)=N1 (stereo not given) | 0.47 µM
S=C(N1CCC(c2cccc(Br)c2)=N1)N1CCCc2ccccc21 | 2.78 µM
Fc1ccc(NC(=S)N2CCC(c3cccc(Br)c3)=N2)c(F)c1 | 0.67 µM
Cc1ccc(NC(=S)N2CCC(c3ccccc3)=N2)cc1 | 9.56 µM
